Measured values from ChEMBL document CHEMBL1629608, “Variations in amino acid composition of antisense peptide-phosphorodiamidate morpholino oligomer affect potency against Escherichia coli in vitro and in vivo” (Antimicrob Agents Chemother, 2009).
Values after ≈ are worked out from the molar mass of the structure shown. Blank lines part the entries; values can stand above or below the molecule they belong to. Active and inactive are the calls of the source. The rule behind the calls is not given here.

Tests used:
Escherichia coli [1] = experiment: Antibacterial activity against Escherichia coli K-12 W3110 by microdilution method; assay type: functional; conditions: K-12 substr. W3110
Escherichia coli [2] = experiment: Ratio of compound MIC to ampicillin MIC for Escherichia coli K-12 W3110; assay type: functional, K-12 substr. W3110
Escherichia coli [3] = experiment: Antibacterial activity against Escherichia coli K-12 W3110 infected in mouse assessed as reduction of bacterial level in blood at 30 ug, ip administered 15 mins and 12 hrs postinfection measured after 2 hrs post dose relative to control; assay type: functional, K-12 substr. W3110; design: scale not given: the % may be the effect or the level left
How it was run: (§1)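 Mice in groups of 3–7 were infected intraperitoneally with E. coli W3110 from an LB culture. They were dosed ip with 10–300 μg per dose at 15 min and 12 h postinfection. Controls were water or scrambled-sequence PPMO. Blood was taken at 2, 6, 12, 24 and 48 h, diluted and plated on LB for CFU/ml. Log CFU was compared by one-way ANOVA with Tukey-Kramer; mean ± SD.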

Escherichia coli [4] = experiment: Antibacterial activity against Escherichia coli K-12 W3110 infected in mouse assessed as reduction of bacterial level in blood at 100 ug, ip administered 15 mins and 12 hrs postinfection measured after 12 hrs post dose relative to control; assay type: functional, K-12 substr. W3110; how it was run: as §1
Escherichia coli [5] = experiment: Antibacterial activity against Escherichia coli K-12 W3110 infected in mouse assessed as reduction of bacterial level in blood at 300 ug, ip administered 15 mins and 12 hrs postinfection measured after 12 hrs post dose relative to control; assay type: functional, K-12 substr. W3110; how it was run: as §1
Escherichia coli [6] = experiment: Antibacterial activity against Escherichia coli K-12 W3110 infected in mouse assessed as increase of mouse survival at 30 to 300 ug, ip administered 15 mins and 12 hrs postinfection; assay type: functional, organism-based; conditions: K-12 substr. W3110
How it was run: (§2)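 Mice in groups of 3–7 were infected intraperitoneally with E. coli W3110 from an LB culture. They were treated ip at 15 min and 12 h postinfection with 10, 30, 100 or 300 μg per dose; 300 μg is noted as ~15 mg/kg. Controls were water or scrambled-sequence PPMO. Survival was followed to 48 h and analysed by the Kaplan-Meier method.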

Escherichia coli [7] = experiment: Antibacterial activity against Escherichia coli K-12 W3110 infected in mouse assessed as increase of mouse survival at 10 ug, ip administered 15 mins and 12 hrs postinfection; assay type: functional, organism-based; conditions: K-12 substr. W3110, filed as antagonist; how it was run: as §2
Escherichia coli [8] = experiment: Antibacterial activity against Escherichia coli K-12 W3110 infected in mouse assessed as reduction of bacterial level in blood at 100 to 300 ug, ip administered 15 mins and 12 hrs postinfection relative to control; assay type: functional, K-12 substr. W3110
How it was run: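 E. coli K-12 W3110 was grown in LB broth for the inoculum and injected intraperitoneally into groups of 3–7 mice. Conjugates were given ip at 15 min and 12 h postinfection (10–300 μg per dose), with water or scrambled-sequence conjugate as controls. Blood drawn at 2, 6, 12, 24 and 48 h was diluted and plated on LB for CFU counts. Survival was followed by Kaplan-Meier, and log CFU was compared by ANOVA with Tukey-Kramer.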

Escherichia coli [9] = experiment: Antibacterial activity against Escherichia coli K-12 W3110 infected in mouse assessed as increase of mouse survival at 30 ug, ip administered 15 mins and 12 hrs postinfection; assay type: functional, organism-based; conditions: K-12 substr. W3110; how it was run: as §2

MIC (Escherichia coli [1]): 2.5 µM (≈ 13.3 µg/mL)
Structure (SMILES): Cc1cn([C@H]2CN(P(=O)(OC[C@@H]3CN(P(=O)(OC[C@@H]4CN(P(=O)(OC[C@@H]5CN(P(=O)(OC[C@@H]6CN(P(=O)(OC[C@@H]7CN(P(=O)(OC[C@@H]8CN(P(=O)(OC[C@@H]9CN(P(=O)(OC[C@@H]%10CNC[C@H](n%11cnc%12c(=O)[nH]c(N)nc%12%11)O%10)N(C)C)C[C@H](n%10cc(C)c(=O)[nH]c%10=O)O9)N(C)C)C[C@H](n9cnc%10c(=O)[nH]c(N)nc%109)O8)N(C)C)C[C@H](n8cnc9c(N)ncnc98)O7)N(C)C)C[C@H](n7cc(C)c(=O)[nH]c7=O)O6)N(C)C)C[C@H](n6cnc7c(N)ncnc76)O5)N(C)C)C[C@H](n5cnc6c(=O)[nH]c(N)nc65)O4)N(C)C)C[C@H](n4ccc(N)nc4=O)O3)N(C)C)C[C@@H](COP(=O)(N(C)C)N3C[C@@H](COP(=O)(N(C)C)N4C[C@@H](COP(=O)(N(C)C)N5CCN(C(=O)CCNC(=O)CCCCCNC(=O)[C@H](Cc6ccccc6)NC(=O)[C@H](Cc6ccccc6)NC(=O)[C@H](CCCNC(=N)N)NC(=O)[C@H](Cc6ccccc6)NC(=O)[C@H](Cc6ccccc6)NC(=O)[C@H](CCCNC(=N)N)NC(=O)[C@H](Cc6ccccc6)NC(=O)[C@H](Cc6ccccc6)NC(=O)[C@@H](N)CCCNC(=N)N)CC5)O[C@@H](n5ccc(N)nc5=O)C4)O[C@@H](n4cc(C)c(=O)[nH]c4=O)C3)O2)c(=O)[nH]c1=O (stereo not given in full)
Ratio (Escherichia coli [2]): 2.5

MIC (Escherichia coli [1]): 1.25 µM (≈ 7.02 µg/mL)
Structure (SMILES): Cc1cn([C@H]2CN(P(=O)(OC[C@@H]3CN(P(=O)(OC[C@@H]4CN(P(=O)(OC[C@@H]5CN(P(=O)(OC[C@@H]6CN(P(=O)(OC[C@@H]7CN(P(=O)(OC[C@@H]8CN(P(=O)(OC[C@@H]9CN(P(=O)(OC[C@@H]%10CNC[C@H](n%11cnc%12c(=O)[nH]c(N)nc%12%11)O%10)N(C)C)C[C@H](n%10cc(C)c(=O)[nH]c%10=O)O9)N(C)C)C[C@H](n9cnc%10c(=O)[nH]c(N)nc%109)O8)N(C)C)C[C@H](n8cnc9c(N)ncnc98)O7)N(C)C)C[C@H](n7cc(C)c(=O)[nH]c7=O)O6)N(C)C)C[C@H](n6cnc7c(N)ncnc76)O5)N(C)C)C[C@H](n5cnc6c(=O)[nH]c(N)nc65)O4)N(C)C)C[C@H](n4ccc(N)nc4=O)O3)N(C)C)C[C@@H](COP(=O)(N(C)C)N3C[C@@H](COP(=O)(N(C)C)N4C[C@@H](COP(=O)(N(C)C)N5CCN(C(=O)CCNC(=O)CCCCCNC(=O)[C@H](CCCNC(=N)N)NC(=O)CCCCNC(=O)[C@H](CCCNC(=N)N)NC(=O)[C@H](CCCNC(=N)N)NC(=O)CCCCNC(=O)[C@H](CCCNC(=N)N)NC(=O)[C@H](CCCNC(=N)N)NC(=O)CCCCNC(=O)[C@H](CCCNC(=N)N)NC(=O)[C@H](CCCNC(=N)N)NC(=O)CCCCNC(=O)[C@@H](N)CCCNC(=N)N)CC5)O[C@@H](n5ccc(N)nc5=O)C4)O[C@@H](n4cc(C)c(=O)[nH]c4=O)C3)O2)c(=O)[nH]c1=O (stereo not given in full)
Activity (Escherichia coli [3]): 98%
log10cfu (Escherichia coli [4]): 2.5
log10cfu (Escherichia coli [5]): 2.5
Activity (Escherichia coli [6]): Active
Activity (Escherichia coli [7]): Antagonist

MIC (Escherichia coli [1]): > 80 µM
Structure (SMILES): Cc1cn([C@H]2CN(P(=O)(OC[C@@H]3CN(P(=O)(OC[C@@H]4CN(P(=O)(OC[C@@H]5CN(P(=O)(OC[C@@H]6CN(P(=O)(OC[C@@H]7CN(P(=O)(OC[C@@H]8CN(P(=O)(OC[C@@H]9CN(P(=O)(OC[C@@H]%10CNC[C@H](n%11cnc%12c(=O)[nH]c(N)nc%12%11)O%10)N(C)C)C[C@H](n%10cc(C)c(=O)[nH]c%10=O)O9)N(C)C)C[C@H](n9cnc%10c(=O)[nH]c(N)nc%109)O8)N(C)C)C[C@H](n8cnc9c(N)ncnc98)O7)N(C)C)C[C@H](n7cc(C)c(=O)[nH]c7=O)O6)N(C)C)C[C@H](n6cnc7c(N)ncnc76)O5)N(C)C)C[C@H](n5cnc6c(=O)[nH]c(N)nc65)O4)N(C)C)C[C@H](n4ccc(N)nc4=O)O3)N(C)C)C[C@@H](COP(=O)(N(C)C)N3C[C@@H](COP(=O)(N(C)C)N4C[C@@H](COP(=O)(N(C)C)N5CCN(C(=O)CCNC(=O)CCCCCNC(=O)[C@@H](N)CCCNC(=O)[C@H](Cc6ccccc6)NC(=O)[C@H](Cc6ccccc6)NC(=O)[C@@H](N)CCCNC(=O)[C@H](Cc6ccccc6)NC(=O)[C@H](Cc6ccccc6)NC(=O)[C@@H](N)CCCNC(=O)[C@H](Cc6ccccc6)NC(=O)[C@H](Cc6ccccc6)NC(=O)[C@@H](N)CCCN)CC5)O[C@@H](n5ccc(N)nc5=O)C4)O[C@@H](n4cc(C)c(=O)[nH]c4=O)C3)O2)c(=O)[nH]c1=O (stereo not given in full)

MIC (Escherichia coli [1]): 10 µM (≈ 53.6 µg/mL)
Structure (SMILES): Cc1cn([C@H]2CN(P(=O)(OC[C@@H]3CN(P(=O)(OC[C@@H]4CN(P(=O)(OC[C@@H]5CN(P(=O)(OC[C@@H]6CN(P(=O)(OC[C@@H]7CN(P(=O)(OC[C@@H]8CN(P(=O)(OC[C@@H]9CN(P(=O)(OC[C@@H]%10CNC[C@H](n%11cnc%12c(=O)[nH]c(N)nc%12%11)O%10)N(C)C)C[C@H](n%10cc(C)c(=O)[nH]c%10=O)O9)N(C)C)C[C@H](n9cnc%10c(=O)[nH]c(N)nc%109)O8)N(C)C)C[C@H](n8cnc9c(N)ncnc98)O7)N(C)C)C[C@H](n7cc(C)c(=O)[nH]c7=O)O6)N(C)C)C[C@H](n6cnc7c(N)ncnc76)O5)N(C)C)C[C@H](n5cnc6c(=O)[nH]c(N)nc65)O4)N(C)C)C[C@H](n4ccc(N)nc4=O)O3)N(C)C)C[C@@H](COP(=O)(N(C)C)N3C[C@@H](COP(=O)(N(C)C)N4C[C@@H](COP(=O)(N(C)C)N5CCN(C(=O)CCNC(=O)CCCCCNC(=O)[C@H](CCCCN)NC(=O)[C@H](Cc6ccccc6)NC(=O)[C@H](Cc6ccccc6)NC(=O)[C@H](CCCCN)NC(=O)[C@H](Cc6ccccc6)NC(=O)[C@H](Cc6ccccc6)NC(=O)[C@H](CCCCN)NC(=O)[C@H](Cc6ccccc6)NC(=O)[C@H](Cc6ccccc6)NC(=O)[C@@H](N)CCCCN)CC5)O[C@@H](n5ccc(N)nc5=O)C4)O[C@@H](n4cc(C)c(=O)[nH]c4=O)C3)O2)c(=O)[nH]c1=O (stereo not given in full)

MIC (Escherichia coli [1]): > 80 µM
Structure (SMILES): Cc1cn([C@H]2CN(P(=O)(OC[C@@H]3CN(P(=O)(OC[C@@H]4CN(P(=O)(OC[C@@H]5CN(P(=O)(OC[C@@H]6CN(P(=O)(OC[C@@H]7CN(P(=O)(OC[C@@H]8CN(P(=O)(OC[C@@H]9CN(P(=O)(OC[C@@H]%10CNC[C@H](n%11cnc%12c(=O)[nH]c(N)nc%12%11)O%10)N(C)C)C[C@H](n%10cc(C)c(=O)[nH]c%10=O)O9)N(C)C)C[C@H](n9cnc%10c(=O)[nH]c(N)nc%109)O8)N(C)C)C[C@H](n8cnc9c(N)ncnc98)O7)N(C)C)C[C@H](n7cc(C)c(=O)[nH]c7=O)O6)N(C)C)C[C@H](n6cnc7c(N)ncnc76)O5)N(C)C)C[C@H](n5cnc6c(=O)[nH]c(N)nc65)O4)N(C)C)C[C@H](n4ccc(N)nc4=O)O3)N(C)C)C[C@@H](COP(=O)(N(C)C)N3C[C@@H](COP(=O)(N(C)C)N4C[C@@H](COP(=O)(N(C)C)N5CCN(C(=O)CCNC(=O)CCCCCNC(=O)[C@H](CCCNC(=N)N)NC(=O)[C@@H](NC(=O)[C@@H](NC(=O)[C@H](CCCNC(=N)N)NC(=O)[C@@H](NC(=O)[C@@H](NC(=O)[C@H](CCCNC(=N)N)NC(=O)[C@@H](NC(=O)[C@@H](NC(=O)[C@@H](N)CCCNC(=N)N)C(C)C)C(C)C)C(C)C)C(C)C)C(C)C)C(C)C)CC5)O[C@@H](n5ccc(N)nc5=O)C4)O[C@@H](n4cc(C)c(=O)[nH]c4=O)C3)O2)c(=O)[nH]c1=O (stereo not given in full)

MIC (Escherichia coli [1]): 20 µM (≈ 97.4 µg/mL)
Structure (SMILES): Cc1cn([C@H]2CN(P(=O)(OC[C@@H]3CN(P(=O)(OC[C@@H]4CN(P(=O)(OC[C@@H]5CN(P(=O)(OC[C@@H]6CN(P(=O)(OC[C@@H]7CN(P(=O)(OC[C@@H]8CN(P(=O)(OC[C@@H]9CN(P(=O)(OC[C@@H]%10CNC[C@H](n%11cnc%12c(=O)[nH]c(N)nc%12%11)O%10)N(C)C)C[C@H](n%10cc(C)c(=O)[nH]c%10=O)O9)N(C)C)C[C@H](n9cnc%10c(=O)[nH]c(N)nc%109)O8)N(C)C)C[C@H](n8cnc9c(N)ncnc98)O7)N(C)C)C[C@H](n7cc(C)c(=O)[nH]c7=O)O6)N(C)C)C[C@H](n6cnc7c(N)ncnc76)O5)N(C)C)C[C@H](n5cnc6c(=O)[nH]c(N)nc65)O4)N(C)C)C[C@H](n4ccc(N)nc4=O)O3)N(C)C)C[C@@H](COP(=O)(N(C)C)N3C[C@@H](COP(=O)(N(C)C)N4C[C@@H](COP(=O)(N(C)C)N5CCN(C(=O)CCNC(=O)CCCCCNC(=O)[C@H](Cc6ccccc6)NC(=O)[C@H](Cc6ccccc6)NC(=O)[C@H](CCCNC(=N)N)NC(=O)[C@H](Cc6ccccc6)NC(=O)[C@H](Cc6ccccc6)NC(=O)[C@@H](N)CCCNC(=N)N)CC5)O[C@@H](n5ccc(N)nc5=O)C4)O[C@@H](n4cc(C)c(=O)[nH]c4=O)C3)O2)c(=O)[nH]c1=O (stereo not given in full)

Structure (SMILES): CC1(C)S[C@@H]2[C@H](NC(=O)[C@H](N)c3ccccc3)C(=O)N2[C@H]1C(=O)O [AMPICILLIN]
log10cfu (Escherichia coli [8]): 3
Activity (Escherichia coli [3]; K-12 substr. W3110): inactive
Activity (Escherichia coli [9]): inactive
